Results from ChEMBL document CHEMBL3632459, “Synthesis and evaluation of aporphine analogs containing C1 allyl isosteres at the h5-HT(2A) receptor” (Bioorg Med Chem Lett, 2015).

Assays:
[1] = species on record: Homo sapiens; assay: Selectivity ratio of Ke(app) for adrenergic alpha1A receptor (unknown origin) to Ke(app) for human 5-HT2A receptor
Summary of the method: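 Ratio of apparent Ke values from matched FLIPR calcium functional assays at human 5-HT2A and at α1A receptors. Compounds were screened at 10 μM. Ke was taken from the rightward EC50 shift of an 8-point half-log agonist curve (5-HT at 5-HT2A) with one antagonist concentration, Ke = [L]/(DR−1). Values are means of ≥2 triplicate experiments.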

[2] = target: 5-hydroxytryptamine receptor 1A (Homo sapiens) (UniProt P08908); assay: Displacement of [3H]-8-OH-DPAT from recombinant human 5-HT1A receptor at 10 uM after […] by Microbeta scintillation counting analysis relative to control
[3] = target: 5-hydroxytryptamine receptor 5A (Homo sapiens) (UniProt P47898); assay: Displacement of [3H]-LSD from recombinant human 5-HT5A receptor at 10 uM after […] by Microbeta scintillation counting analysis relative to control
[4] = target: Alpha-1A adrenergic receptor (Homo sapiens) (UniProt P35348); assay: Displacement of [3H]-Prazosin from recombinant human adrenergic alpha1A receptor at 10 uM after […] by Microbeta scintillation counting analysis relative to control
Alpha-1A adrenergic receptor (Homo sapiens), sequence (P35348 whole entry): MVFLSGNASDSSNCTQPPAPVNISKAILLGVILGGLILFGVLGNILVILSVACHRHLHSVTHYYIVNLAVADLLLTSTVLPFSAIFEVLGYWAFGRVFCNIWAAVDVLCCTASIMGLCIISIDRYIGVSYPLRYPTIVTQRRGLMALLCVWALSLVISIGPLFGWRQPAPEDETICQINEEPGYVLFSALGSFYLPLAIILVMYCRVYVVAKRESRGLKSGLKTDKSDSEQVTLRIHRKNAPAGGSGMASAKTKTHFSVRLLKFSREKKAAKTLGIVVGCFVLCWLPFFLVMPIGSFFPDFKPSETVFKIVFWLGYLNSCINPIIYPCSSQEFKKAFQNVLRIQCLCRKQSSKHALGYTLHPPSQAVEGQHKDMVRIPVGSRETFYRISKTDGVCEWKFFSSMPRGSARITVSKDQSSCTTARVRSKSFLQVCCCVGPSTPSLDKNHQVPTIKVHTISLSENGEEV

[5] = target: Alpha-1B adrenergic receptor (Homo sapiens) (UniProt P35368); assay: Displacement of [3H]-Prazosin from recombinant human adrenergic alpha1B receptor at 10 uM after […] by Microbeta scintillation counting analysis relative to control
[6] = target: Alpha-1D adrenergic receptor (Homo sapiens) (UniProt P25100); assay: Inhibition of recombinant human adrenergic alpha1D receptor at 10 uM after […] by Microbeta scintillation counting analysis relative to control
[7] = target: Beta-1 adrenergic receptor (Homo sapiens) (UniProt P08588); assay: Displacement of [3H]-Iodopindolol from recombinant human adrenergic beta1 receptor at 10 uM after […] by Microbeta scintillation counting analysis relative to control
Beta-1 adrenergic receptor (Homo sapiens), sequence (P08588 whole entry, looked up): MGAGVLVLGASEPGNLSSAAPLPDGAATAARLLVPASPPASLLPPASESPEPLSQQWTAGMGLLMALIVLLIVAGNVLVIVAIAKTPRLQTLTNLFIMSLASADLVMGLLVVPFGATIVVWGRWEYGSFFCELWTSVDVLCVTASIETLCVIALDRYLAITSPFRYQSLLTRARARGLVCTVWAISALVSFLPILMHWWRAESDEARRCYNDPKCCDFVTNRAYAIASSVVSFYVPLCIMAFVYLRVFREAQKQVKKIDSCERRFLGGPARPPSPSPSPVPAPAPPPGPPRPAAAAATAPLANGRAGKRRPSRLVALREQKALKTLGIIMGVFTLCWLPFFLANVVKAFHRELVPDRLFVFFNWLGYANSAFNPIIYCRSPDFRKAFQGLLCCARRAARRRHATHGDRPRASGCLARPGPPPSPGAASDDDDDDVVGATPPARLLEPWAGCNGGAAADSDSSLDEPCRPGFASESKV

[8] = target: Beta-2 adrenergic receptor (Homo sapiens) (UniProt P07550); assay: Displacement of [3H]-Iodopindolol from recombinant human adrenergic beta2 receptor at 10 uM after […] by Microbeta scintillation counting analysis relative to control
[9] = target: Beta-3 adrenergic receptor (Homo sapiens) (UniProt P13945); assay: Displacement of [3H]-Iodopindolol from recombinant human adrenergic beta3 receptor at 10 uM after […] by Microbeta scintillation counting analysis relative to control
[10] = species on record: Rattus norvegicus; assay: Displacement of [3H]-Flunitrazepam from rat brain Benzodiazepine receptor at 10 uM after […] by Microbeta scintillation counting analysis relative to control
[11] = target: D(4) dopamine receptor (Homo sapiens) (UniProt P21917); assay: Displacement of [3H]-N-methylspiperone from recombinant human dopamine D4 receptor at 10 uM after […] by Microbeta scintillation counting analysis relative to control
[12] = target: D(2) dopamine receptor (Homo sapiens) (UniProt P14416); assay: Displacement of [3H]-N-methylspiperone from recombinant human dopamine D2 receptor at 10 uM after […] by Microbeta scintillation counting analysis relative to control
[13] = target: D(1B) dopamine receptor (Homo sapiens) (UniProt P21918); assay: Displacement of [3H]-[…] from recombinant human dopamine D5 receptor at 10 uM after […] by Microbeta scintillation counting analysis relative to control
[14] = target: Delta-type opioid receptor (Homo sapiens) (UniProt P41143); assay: Displacement of [3H]-DADLE from recombinant human delta opioid receptor at 10 uM after […] by Microbeta scintillation counting analysis relative to control
Delta-type opioid receptor (Homo sapiens), sequence (P41143 whole entry): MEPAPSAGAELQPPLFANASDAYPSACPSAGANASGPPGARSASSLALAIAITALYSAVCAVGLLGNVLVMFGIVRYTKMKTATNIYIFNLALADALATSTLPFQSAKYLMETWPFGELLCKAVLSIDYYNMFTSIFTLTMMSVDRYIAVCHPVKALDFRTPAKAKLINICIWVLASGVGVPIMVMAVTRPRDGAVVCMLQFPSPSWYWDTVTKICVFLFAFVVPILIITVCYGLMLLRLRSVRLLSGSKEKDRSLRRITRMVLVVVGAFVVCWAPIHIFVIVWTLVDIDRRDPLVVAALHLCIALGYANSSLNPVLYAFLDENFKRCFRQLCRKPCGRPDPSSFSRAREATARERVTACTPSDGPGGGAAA

[15] = target: GABA-A receptor; agonist GABA site (Homo sapiens) (UniProt P14867+P47870+P28472+P48169+P34903+P18505+P47869+P31644+Q16445); assay: Displacement of [3H]-Muscimol from recombinant human GABAA receptor at 10 uM after […] by Microbeta scintillation counting analysis relative to control; assay type: protein-complex assay
[16] = target: Histamine H1 receptor (Homo sapiens) (UniProt P35367); assay: Displacement of [3H]-Pyrilamine from recombinant human histamine H1 receptor at 10 uM after […] by Microbeta scintillation counting analysis relative to control
[17] = target: Histamine H3 receptor (Homo sapiens) (UniProt Q9Y5N1); assay: Displacement of [3H]-alpha-methylhistamine from recombinant human histamine H3 receptor at 10 uM after […] by Microbeta scintillation counting analysis relative to control
Histamine H3 receptor (Homo sapiens), sequence (Q9Y5N1 whole entry): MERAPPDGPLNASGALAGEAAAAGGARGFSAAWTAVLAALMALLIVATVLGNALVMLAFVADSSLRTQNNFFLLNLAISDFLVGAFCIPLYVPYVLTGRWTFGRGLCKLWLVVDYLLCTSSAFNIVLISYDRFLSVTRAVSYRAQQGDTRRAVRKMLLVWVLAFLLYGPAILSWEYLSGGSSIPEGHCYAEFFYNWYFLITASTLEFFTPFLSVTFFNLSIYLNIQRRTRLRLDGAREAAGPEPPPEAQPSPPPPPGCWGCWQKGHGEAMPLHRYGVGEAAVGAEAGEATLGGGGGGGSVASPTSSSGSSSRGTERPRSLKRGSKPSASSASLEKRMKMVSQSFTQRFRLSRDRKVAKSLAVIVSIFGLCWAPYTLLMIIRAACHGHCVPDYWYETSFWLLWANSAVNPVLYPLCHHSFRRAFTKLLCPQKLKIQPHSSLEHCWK

[18] = target: Histamine H4 receptor (Homo sapiens) (UniProt Q9H3N8); assay: Displacement of [3H]-Histamine from recombinant human histamine H4 receptor at 10 uM after […] by Microbeta scintillation counting analysis relative to control
Histamine H4 receptor (Homo sapiens), sequence (Q9H3N8 whole entry): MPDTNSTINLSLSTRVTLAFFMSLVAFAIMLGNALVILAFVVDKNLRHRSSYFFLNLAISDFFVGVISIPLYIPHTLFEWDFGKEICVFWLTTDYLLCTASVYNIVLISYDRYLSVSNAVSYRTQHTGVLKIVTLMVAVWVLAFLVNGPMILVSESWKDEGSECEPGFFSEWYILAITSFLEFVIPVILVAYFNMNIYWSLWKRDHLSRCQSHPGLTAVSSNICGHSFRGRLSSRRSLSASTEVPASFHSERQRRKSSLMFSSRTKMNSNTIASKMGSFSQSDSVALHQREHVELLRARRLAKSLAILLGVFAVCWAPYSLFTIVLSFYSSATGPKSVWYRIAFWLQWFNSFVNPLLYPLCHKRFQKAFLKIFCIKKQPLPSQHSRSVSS

[19] = target: Kappa-type opioid receptor (Homo sapiens) (UniProt P41145); assay: Displacement of [3H]-U69593 from recombinant human kappa opioid receptor at 10 uM after […] by Microbeta scintillation counting analysis relative to control
[20] = target: Muscarinic acetylcholine receptor M1 (Homo sapiens) (UniProt P11229); assay: Displacement of [3H]-QNB from recombinant human muscarinic M1 receptor at 10 uM after […] by Microbeta scintillation counting analysis relative to control
Muscarinic acetylcholine receptor M1 (Homo sapiens), sequence (P11229 whole entry): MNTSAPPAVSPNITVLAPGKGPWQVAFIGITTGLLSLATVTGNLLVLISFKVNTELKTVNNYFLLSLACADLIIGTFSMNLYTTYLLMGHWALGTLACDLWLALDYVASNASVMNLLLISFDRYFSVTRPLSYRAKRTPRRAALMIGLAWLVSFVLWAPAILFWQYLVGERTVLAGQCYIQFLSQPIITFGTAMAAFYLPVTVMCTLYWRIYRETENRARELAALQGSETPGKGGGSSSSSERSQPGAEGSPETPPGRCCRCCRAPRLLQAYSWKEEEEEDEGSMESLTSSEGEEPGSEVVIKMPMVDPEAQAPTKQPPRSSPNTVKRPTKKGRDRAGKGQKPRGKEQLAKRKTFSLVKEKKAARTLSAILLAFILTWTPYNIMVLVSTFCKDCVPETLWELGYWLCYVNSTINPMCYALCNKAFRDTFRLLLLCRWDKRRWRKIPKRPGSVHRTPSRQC

[21] = target: Muscarinic acetylcholine receptor M2 (Homo sapiens) (UniProt P08172); assay: Displacement of [3H]-QNB from recombinant human muscarinic M2 receptor at 10 uM after […] by Microbeta scintillation counting analysis relative to control
[22] = target: Muscarinic acetylcholine receptor M3 (Homo sapiens) (UniProt P20309); assay: Displacement of [3H]-QNB from recombinant human muscarinic M3 receptor at 10 uM after […] by Microbeta scintillation counting analysis relative to control
Muscarinic acetylcholine receptor M3 (Homo sapiens), sequence (P20309 whole entry, looked up): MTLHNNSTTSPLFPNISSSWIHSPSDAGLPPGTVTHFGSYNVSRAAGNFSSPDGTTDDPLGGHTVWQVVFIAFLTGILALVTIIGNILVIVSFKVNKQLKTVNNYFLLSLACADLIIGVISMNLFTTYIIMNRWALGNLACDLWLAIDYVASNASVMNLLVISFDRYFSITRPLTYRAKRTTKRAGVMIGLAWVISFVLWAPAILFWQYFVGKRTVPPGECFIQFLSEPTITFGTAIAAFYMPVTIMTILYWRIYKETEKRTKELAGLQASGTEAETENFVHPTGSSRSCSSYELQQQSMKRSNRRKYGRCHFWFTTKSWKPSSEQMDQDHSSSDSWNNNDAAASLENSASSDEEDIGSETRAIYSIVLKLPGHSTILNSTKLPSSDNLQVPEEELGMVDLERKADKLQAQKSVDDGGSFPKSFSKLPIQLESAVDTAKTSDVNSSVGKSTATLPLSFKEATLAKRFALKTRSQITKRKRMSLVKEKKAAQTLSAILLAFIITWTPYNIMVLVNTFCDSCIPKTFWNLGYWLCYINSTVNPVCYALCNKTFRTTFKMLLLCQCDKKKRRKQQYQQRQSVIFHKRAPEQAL

[23] = target: Muscarinic acetylcholine receptor M4 (Homo sapiens) (UniProt P08173); assay: Displacement of [3H]-QNB from recombinant human muscarinic M4 receptor at 10 uM after […] by Microbeta scintillation counting analysis relative to control
[24] = target: Mu-type opioid receptor (Homo sapiens) (UniProt P35372); assay: Displacement of [3H]-DAMGO from recombinant human mu opioid receptor at 10 uM after […] by Microbeta scintillation counting analysis relative to control
[25] = target: Sodium-dependent noradrenaline transporter (Homo sapiens) (UniProt P23975); assay: Displacement of [3H]-Nisoxetine from recombinant human NET at 10 uM after […] by Microbeta scintillation counting analysis relative to control
[26] = target: Sodium-dependent serotonin transporter (Homo sapiens) (UniProt P31645); assay: Displacement of [3H]-Citalopram from recombinant human SERT at 10 uM after […] by Microbeta scintillation counting analysis relative to control
Sodium-dependent serotonin transporter (Homo sapiens), sequence (P31645 whole entry, looked up): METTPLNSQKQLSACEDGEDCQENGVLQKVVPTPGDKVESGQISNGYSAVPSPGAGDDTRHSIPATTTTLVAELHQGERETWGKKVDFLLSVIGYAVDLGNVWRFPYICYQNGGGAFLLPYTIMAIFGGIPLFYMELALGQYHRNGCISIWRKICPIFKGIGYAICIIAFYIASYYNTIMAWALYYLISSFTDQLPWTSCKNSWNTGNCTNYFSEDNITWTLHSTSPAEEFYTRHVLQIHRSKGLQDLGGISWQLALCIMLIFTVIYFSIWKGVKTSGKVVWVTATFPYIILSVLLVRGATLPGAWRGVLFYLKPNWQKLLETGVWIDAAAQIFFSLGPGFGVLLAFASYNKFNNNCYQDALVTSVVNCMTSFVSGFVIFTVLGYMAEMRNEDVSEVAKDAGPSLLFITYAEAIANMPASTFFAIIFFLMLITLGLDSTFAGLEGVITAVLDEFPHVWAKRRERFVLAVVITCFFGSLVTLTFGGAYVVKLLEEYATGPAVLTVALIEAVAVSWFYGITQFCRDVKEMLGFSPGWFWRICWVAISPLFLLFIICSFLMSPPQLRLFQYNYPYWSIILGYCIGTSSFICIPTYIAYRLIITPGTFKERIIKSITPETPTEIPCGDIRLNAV

[27] = target: 5-hydroxytryptamine receptor 1B (Homo sapiens, UniProt P28222); assay: Displacement of [3H]-[…] from recombinant human 5-HT1B receptor after […] by Microbeta scintillation counting analysis
[28] = target: 5-hydroxytryptamine receptor 1D (Homo sapiens, UniProt P28221); assay: Displacement of [3H]-[…] from recombinant human 5-HT1D receptor after […] by Microbeta scintillation counting analysis
5-hydroxytryptamine receptor 1D, sequence (P28221 whole entry): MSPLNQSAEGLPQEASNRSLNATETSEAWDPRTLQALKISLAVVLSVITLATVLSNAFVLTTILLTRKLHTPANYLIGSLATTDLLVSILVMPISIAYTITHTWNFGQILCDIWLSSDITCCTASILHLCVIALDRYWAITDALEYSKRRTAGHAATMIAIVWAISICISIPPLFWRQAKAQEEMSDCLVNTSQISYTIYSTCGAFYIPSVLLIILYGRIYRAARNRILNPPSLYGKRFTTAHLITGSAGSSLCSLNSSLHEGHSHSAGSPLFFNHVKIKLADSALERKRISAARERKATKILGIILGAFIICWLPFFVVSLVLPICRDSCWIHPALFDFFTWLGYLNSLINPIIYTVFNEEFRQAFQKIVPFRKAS

[29] = target: 5-hydroxytryptamine receptor 1E (Homo sapiens, UniProt P28566); assay: Displacement of [3H]-5-HT from recombinant human 5-HT1E receptor after […] by Microbeta scintillation counting analysis
[30] = target: 5-hydroxytryptamine receptor 2B (Homo sapiens, UniProt P41595); assay: Displacement of [3H]-LSD from recombinant human 5-HT2B receptor after […] by Microbeta scintillation counting analysis
[31] = target: 5-hydroxytryptamine receptor 3A (Homo sapiens, UniProt P46098); assay: Displacement of [3H]-LY278584 from recombinant human 5-HT3 receptor after […] by Microbeta scintillation counting analysis
[32] = target: 5-hydroxytryptamine receptor 7 (Homo sapiens, UniProt P34969); assay: Displacement of [3H]-LSD from recombinant human 5-HT7 receptor after […] by Microbeta scintillation counting analysis
[33] = target: Alpha-2B adrenergic receptor (Homo sapiens, UniProt P18089); assay: Displacement of [3H]-Clonidine from recombinant human adrenergic alpha2B receptor after […] by Microbeta scintillation counting analysis
[34] = target: Alpha-2C adrenergic receptor (Homo sapiens, UniProt P18825); assay: Displacement of [3H]-Clonidine from recombinant human adrenergic alpha2C receptor after […] by Microbeta scintillation counting analysis
[35] = target: D(1A) dopamine receptor (Homo sapiens, UniProt P21728); assay: Displacement of [3H]-[…] from recombinant human dopamine D1 receptor after […] by Microbeta scintillation counting analysis
[36] = target: D(3) dopamine receptor (Homo sapiens, UniProt P35462); assay: Displacement of [3H]-N-methylspiperone from recombinant human dopamine D3 receptor after […] by Microbeta scintillation counting analysis
[37] = target: Histamine H2 receptor (Homo sapiens, UniProt P25021); assay: Displacement of [3H]-Tiotidine from recombinant human histamine H2 receptor after […] by Microbeta scintillation counting analysis
[38] = target: Muscarinic acetylcholine receptor M5 (Homo sapiens, UniProt P08912); assay: Displacement of [3H]-Tiotidine from recombinant human muscarinic M5 receptor after […] by Microbeta scintillation counting analysis
Muscarinic acetylcholine receptor M5, sequence (P08912 whole entry): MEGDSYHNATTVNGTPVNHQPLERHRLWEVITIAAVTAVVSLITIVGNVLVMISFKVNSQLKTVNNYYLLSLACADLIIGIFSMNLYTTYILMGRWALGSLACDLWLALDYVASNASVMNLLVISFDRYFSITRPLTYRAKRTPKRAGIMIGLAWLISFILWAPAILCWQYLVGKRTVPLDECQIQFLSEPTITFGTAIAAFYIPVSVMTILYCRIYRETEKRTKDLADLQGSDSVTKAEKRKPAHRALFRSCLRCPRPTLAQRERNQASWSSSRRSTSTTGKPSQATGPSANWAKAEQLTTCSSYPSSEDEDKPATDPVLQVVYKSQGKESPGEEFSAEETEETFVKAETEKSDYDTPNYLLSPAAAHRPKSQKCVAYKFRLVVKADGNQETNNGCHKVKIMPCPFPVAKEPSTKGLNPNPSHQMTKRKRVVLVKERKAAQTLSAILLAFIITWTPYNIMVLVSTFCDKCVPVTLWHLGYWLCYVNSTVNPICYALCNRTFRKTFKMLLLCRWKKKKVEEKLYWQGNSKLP

[39] = target: Translocator protein (Homo sapiens, UniProt P30536); assay: Displacement of [3H]-PK11195 from recombinant human PBR after […] by Microbeta scintillation counting analysis
Translocator protein, sequence (P30536 whole entry): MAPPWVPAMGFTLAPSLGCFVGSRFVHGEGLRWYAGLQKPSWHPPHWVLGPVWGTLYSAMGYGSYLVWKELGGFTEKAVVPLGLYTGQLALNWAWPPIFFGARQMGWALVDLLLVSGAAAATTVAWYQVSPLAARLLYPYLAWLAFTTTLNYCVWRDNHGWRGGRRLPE

[40] = target: Sigma 2 receptor; assay: Displacement of [3H]-DTG from recombinant human sigma-2 receptor after […] by Microbeta scintillation counting analysis

COc1cc2c3c(c1OCCOC(C)=O)-c1cc4c(cc1CC3N(C)CC2)OCO4 (stereo unspecified)
Ratio Ke [1]: 0.3

COc1cc2c3c(c1OCc1ccc(Br)cc1)-c1cc4c(cc1CC3N(C)CC2)OCO4 (stereo unspecified)
Ratio Ke [1]: > 1090
inhibition [2]: < 50%
inhibition [3]: < 50%
inhibition [4]: < 50%
inhibition [5]: < 50%
inhibition [6]: < 50%
inhibition [7]: < 50%
inhibition [8]: < 50%
inhibition [9]: < 50%
inhibition [10]: < 50%
inhibition [11]: < 50%
inhibition [12]: < 50%
inhibition [13]: < 50%
inhibition [14]: < 50%
inhibition [15]: < 50%
inhibition [16]: < 50%
inhibition [17]: < 50%
inhibition [18]: < 50%
inhibition [19]: < 50%
inhibition [20]: < 50%
inhibition [21]: < 50%
inhibition [22]: < 50%
inhibition [23]: < 50%
inhibition [24]: < 50%
inhibition [25]: < 50%
inhibition [26]: < 50%
Ki [27]: > 900 nM
Ki [28]: > 900 nM
Ki [29]: > 900 nM
Ki [30]: > 900 nM
Ki [31]: > 900 nM
Ki [32]: > 900 nM
Ki [33]: > 900 nM
Ki [34]: > 900 nM
Ki [35]: > 900 nM
Ki [36]: > 900 nM
Ki [37]: > 900 nM
Ki [38]: > 900 nM
Ki [39]: > 900 nM
Ki [40]: > 300 nM
